According to ChEMBL document CHEMBL1255383, “Reduced histone deacetylase 7 activity restores function to misfolded CFTR in cystic fibrosis” (Nat Chem Biol, 2010):
The source made the active and inactive calls. The rule behind the calls is not given here.

Tests used:
[1] = target: T1, Histone deacetylase 7 (Homo sapiens) (UniProt Q8WUI4); test: Inhibition of HDAC7 in wild-type CFTR expressing human primary lung cells assessed as forskolin-stimulated Fdelta508 CFTR channel activity at 10 uM after 24 hrs relative to control; format: cell-based; settings: in the assay text read “Fdelta508 CFTR homozygous” for “wild-type CFTR expressing”
T1 sequence (whole entry): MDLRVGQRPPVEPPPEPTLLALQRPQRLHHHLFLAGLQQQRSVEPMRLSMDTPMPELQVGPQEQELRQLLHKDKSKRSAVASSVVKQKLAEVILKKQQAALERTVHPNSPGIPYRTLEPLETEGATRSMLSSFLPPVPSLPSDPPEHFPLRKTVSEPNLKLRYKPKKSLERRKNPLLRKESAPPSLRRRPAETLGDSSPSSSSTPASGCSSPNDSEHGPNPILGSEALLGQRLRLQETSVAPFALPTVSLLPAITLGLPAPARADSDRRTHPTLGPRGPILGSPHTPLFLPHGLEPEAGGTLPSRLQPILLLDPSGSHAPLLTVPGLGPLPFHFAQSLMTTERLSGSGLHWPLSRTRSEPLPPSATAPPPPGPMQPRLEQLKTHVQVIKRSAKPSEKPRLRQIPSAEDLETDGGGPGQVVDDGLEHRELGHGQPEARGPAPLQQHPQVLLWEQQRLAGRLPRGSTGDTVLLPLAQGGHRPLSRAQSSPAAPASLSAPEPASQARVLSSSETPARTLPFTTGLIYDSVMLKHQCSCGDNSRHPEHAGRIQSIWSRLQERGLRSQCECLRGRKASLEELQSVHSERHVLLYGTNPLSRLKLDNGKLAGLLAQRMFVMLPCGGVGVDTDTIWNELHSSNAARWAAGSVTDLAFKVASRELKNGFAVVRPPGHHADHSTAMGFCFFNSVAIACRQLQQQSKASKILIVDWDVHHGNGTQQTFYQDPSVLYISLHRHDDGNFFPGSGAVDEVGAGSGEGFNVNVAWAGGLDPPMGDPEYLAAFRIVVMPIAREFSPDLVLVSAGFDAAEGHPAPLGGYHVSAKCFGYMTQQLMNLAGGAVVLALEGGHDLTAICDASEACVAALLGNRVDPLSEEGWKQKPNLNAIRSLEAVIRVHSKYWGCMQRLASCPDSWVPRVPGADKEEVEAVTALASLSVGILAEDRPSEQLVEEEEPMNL
How it was run: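 Primary ΔF/ΔF human bronchial epithelial cells on permeable supports receive acute treatment, 10 μM for 24 h. The result is expressed relative to control.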

[2] = target: T1, Histone deacetylase 7 (Homo sapiens); test: Inhibition of HDAC7 in human homozygous Fdelta508 primary bronchial epithelial cells assessed as induction of short circuit currents at 1 uM for 4, 6, and 8 days relative to control; format: cell-based; settings: Epithelial cell
How it was run: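 Primary bronchial epithelial cells homozygous for ΔF508 from patients are grown on permeable supports. They are exposed to 1 μM for 4, 6 and 8 days against DMSO controls. ΔIsc is measured in Ussing chambers in μA/cm2, and is also compared with wild-type level.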

[3] = target: T1, Histone deacetylase 7 (Homo sapiens); test: Inhibition of HDAC7 in wild-type CFTR expressing human primary lung cells assessed as induction of short circuit currents at 1 uM for 4, 6, and 8 days relative to control; format: cell-based
BHK = test: Inhibition of HDAC expressed in hamster BHK cell line assessed as increase in plasma membrane Fdelta508 CFTR protein at 5 uM by immunofluorescence method; format: cell-based
How it was run: (§1)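 Surface ΔF508extope is labelled with HA.11 antibody under non-permeabilizing conditions.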

[4] = In vivo inhibition of HDAC; format: organism-based
[5] = target: Cystic fibrosis transmembrane conductance regulator (Homo sapiens) (UniProt P13569); test: Inhibition of CFTR transcription assessed as decrease of CFTR protein level at 50 uM by immunoblot method
[6] = target: T1, Histone deacetylase 7 (Homo sapiens); test: Inhibition of HDAC7 expressed in hamster BHK cell line assessed as increase in plasma membrane Fdelta508 CFTR protein at 1 uM by immunofluorescence method; format: cell-based; how it was run: as §1
[7] = target: T1, Histone deacetylase 7 (Homo sapiens); test: Inhibition of HDAC7 in Fdelta508 CFTR-expressing human CFBE41o- monolayers assessed as increase in short circuit currents at 10 uM
How it was run: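 CFBE41o- cells stably expressing ΔF508 CFTR are cultured on permeable supports and mounted for short-circuit current (Isc) measurement.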

[8] = target: T1, Histone deacetylase 7 (Homo sapiens); test: Inhibition of HDAC7 in human CFBE41o- cell line assessed as correction of mutant Fdelta508 CFTR trafficking to cell surface as glycoform at 1 uM by Immunoblot analysis
How it was run: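 CFBE41o- ΔF508 cells in α-MEM/10% FBS/2mM L-glutamine/puromycin are dosed at 1 μM every 24 h, chronically for up to 8 days, against DMSO. Lysates are made in Tris-HCl/NaCl/1% Triton X-100. 15μg protein is run on 8% SDS-PAGE and probed with M3A7 by chemiluminescence. Band B (ER) and band C (post-Golgi) are quantified, and the C/B ratio is calculated.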

Cystic fibrosis transmembrane conductance regulator (Homo sapiens), sequence (P13569 whole entry, looked up): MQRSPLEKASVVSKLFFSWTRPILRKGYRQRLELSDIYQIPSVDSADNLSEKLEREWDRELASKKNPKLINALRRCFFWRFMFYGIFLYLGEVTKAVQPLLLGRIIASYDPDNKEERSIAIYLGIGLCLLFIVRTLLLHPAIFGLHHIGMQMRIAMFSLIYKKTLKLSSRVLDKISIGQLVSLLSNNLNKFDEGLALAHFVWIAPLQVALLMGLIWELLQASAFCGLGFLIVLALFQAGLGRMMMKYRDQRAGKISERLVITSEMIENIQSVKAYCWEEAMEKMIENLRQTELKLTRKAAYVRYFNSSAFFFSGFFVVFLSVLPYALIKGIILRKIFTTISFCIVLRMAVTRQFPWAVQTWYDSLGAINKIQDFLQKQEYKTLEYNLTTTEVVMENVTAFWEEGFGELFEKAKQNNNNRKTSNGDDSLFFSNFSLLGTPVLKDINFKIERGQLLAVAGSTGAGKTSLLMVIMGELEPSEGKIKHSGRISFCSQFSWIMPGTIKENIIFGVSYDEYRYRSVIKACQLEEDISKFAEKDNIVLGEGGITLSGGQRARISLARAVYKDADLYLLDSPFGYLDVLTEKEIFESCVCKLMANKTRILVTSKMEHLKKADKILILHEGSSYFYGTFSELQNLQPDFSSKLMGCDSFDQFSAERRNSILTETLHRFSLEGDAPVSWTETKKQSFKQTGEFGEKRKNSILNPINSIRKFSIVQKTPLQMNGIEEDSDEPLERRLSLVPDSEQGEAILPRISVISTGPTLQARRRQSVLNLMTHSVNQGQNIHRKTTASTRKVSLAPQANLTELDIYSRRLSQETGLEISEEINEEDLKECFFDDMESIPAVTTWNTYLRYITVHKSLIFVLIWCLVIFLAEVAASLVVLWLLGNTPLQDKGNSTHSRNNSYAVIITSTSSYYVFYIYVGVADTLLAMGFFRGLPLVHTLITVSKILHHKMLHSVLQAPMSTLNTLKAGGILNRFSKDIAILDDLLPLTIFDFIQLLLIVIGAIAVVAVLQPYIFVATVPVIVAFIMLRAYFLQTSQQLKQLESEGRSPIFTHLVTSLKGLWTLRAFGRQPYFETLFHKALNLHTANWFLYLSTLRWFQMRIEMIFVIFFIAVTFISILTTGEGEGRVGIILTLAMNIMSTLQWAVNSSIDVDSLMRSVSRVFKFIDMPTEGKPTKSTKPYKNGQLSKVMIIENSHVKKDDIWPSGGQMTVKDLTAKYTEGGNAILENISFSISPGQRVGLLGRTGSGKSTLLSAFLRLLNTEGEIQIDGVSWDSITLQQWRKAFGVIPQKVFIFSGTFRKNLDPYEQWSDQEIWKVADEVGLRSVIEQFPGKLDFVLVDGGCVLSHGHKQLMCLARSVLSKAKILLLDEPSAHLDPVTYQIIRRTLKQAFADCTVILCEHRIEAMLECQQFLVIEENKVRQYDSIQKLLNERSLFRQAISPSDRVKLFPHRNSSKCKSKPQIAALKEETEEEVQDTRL

Activity [1] [uA.cm'-2]	IC50 [4] [nM]	inhibition [5]	Compound	also measured
3.7			C=C[C@@]1(C)CC(=O)[C@]2(O)[C@@]3(C)[C@@H](O)CCC(C)(C)[C@@H]3[C@H](O)[C@H](OC(C)=O)[C@@]2(C)O1	Activity [2]: 6.5 uA.cm'-2; Activity [3]: 23.1 uA.cm'-2
	5000	Active	Nc1ccccc1NC(=O)c1ccc(CNC(=O)OCc2cccnc2)cc1 [ENTINOSTAT]	inhibition (BHK): Active
	1000	Active	O=C(CCCCCN1C(=O)c2cccc3cccc(c23)C1=O)NO	inhibition [6]: Active; inhibition [7]: Active; inhibition [8]: Active
	100	Active	CC(/C=C/C(=O)NO)=C\[C@@H](C)C(=O)c1ccc(N(C)C)cc1 [TRICHOSTATIN]	
		Active	O=C(CCCCCCC(=O)Nc1ccccc1)NO	
3.7			O=c1c(-c2ccc(O)cc2)coc2cc(O)cc(O)c12	
